We go through one molecule from article PMC9049079 (RSC Advances, 2020).

Assay [1] has as its target T1, α-Glucosidase from Saccharomyces cerevisiae (Saccharomyces cerevisiae, UniProt P53341). The experiment in a line: α-Glucosidase inhibition assay. In kind it is biochemical.
Assay [2] addresses T1, α-Glucosidase from Saccharomyces cerevisiae. The experiment in a line: Inhibitory kinetic analysis. In kind it is biochemical. The method in brief: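 Enzyme in 100 mM phosphate buffer pH 6.8 at 37 °C with varied pNPG and test compound at 0, 2, 4, 6, 10 μM. Reversibility was tested as rate vs enzyme at 1.35–5.40 × 10−2 μM final. Lineweaver–Burk plots used enzyme at 6.96 × 10−2 μM. Ki came from nonlinear regression to competitive, non-competitive and mixed models. Mean ± SD, n = 3.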

For assay [3] the target is unchanged. The experiment in a line: Fluorescence quenching of α-glucosidase. It counts as binding. The settings on record: for Kq (quenching rate constant): Kq = KSV/τ0, τ0 = 10^−8 s; for Kd: K a (binding constant); for ΔG°: ΔG = ΔH − TΔS. The method in brief:
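Intrinsic fluorescence quenching: enzyme at 6.96 × 10−2 μM, titrated with test compound (0–1.10 μM final), 5 min equilibration, at 298, 304 and 310 K. Excitation 280 nm, emission 290–500 nm, slits 2.5 nm. Buffer (pH 6.8) and compound blanks were subtracted, with inner-filter correction from absorbance. KSV from linear F0/F vs [Q]. Ka and n from double-log plot. ΔH/ΔS from van't Hoff; ΔG = ΔH − TΔS.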

Where [4] appears, read: van't Hoff plot, 298, 304 and 310 K.

For orientation: IC50 means the concentration that gives 50% inhibition. The low end stands for higher potency, the high end for lower potency. For orientation: Ki means the equilibrium dissociation constant of an inhibitor or competing ligand from its target. As usually defined, the Kd is a measure of binding affinity in units of concentration. Lower therefore signals a tighter complex.

T1 sequence (P53341 whole entry): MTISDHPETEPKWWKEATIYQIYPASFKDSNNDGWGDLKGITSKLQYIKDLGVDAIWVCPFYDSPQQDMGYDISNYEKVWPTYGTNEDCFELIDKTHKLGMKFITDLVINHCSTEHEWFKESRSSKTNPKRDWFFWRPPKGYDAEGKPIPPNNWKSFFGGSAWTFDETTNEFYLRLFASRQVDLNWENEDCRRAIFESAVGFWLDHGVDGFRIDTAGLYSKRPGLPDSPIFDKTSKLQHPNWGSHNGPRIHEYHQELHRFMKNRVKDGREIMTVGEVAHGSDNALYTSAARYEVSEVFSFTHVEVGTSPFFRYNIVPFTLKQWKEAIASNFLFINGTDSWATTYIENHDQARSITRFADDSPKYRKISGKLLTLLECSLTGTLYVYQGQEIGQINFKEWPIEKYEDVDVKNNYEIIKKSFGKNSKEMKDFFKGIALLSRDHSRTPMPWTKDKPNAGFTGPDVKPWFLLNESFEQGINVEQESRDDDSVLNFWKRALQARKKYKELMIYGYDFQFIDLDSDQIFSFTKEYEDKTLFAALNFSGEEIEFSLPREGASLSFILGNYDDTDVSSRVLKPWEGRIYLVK

With `Oc1cc(O)cc(/C=C/c2ccc(O)c(O)c2)c1` [piceatannol, Piceatannol], 4390 ± 740 nM corresponded to half-maximal inhibition in assay [1] (IC50). Also, in assay [2], the Ki came to 5380 ± 240 nM. For the same molecule, in assay [2] (Lineweaver–Burk plots, piceatannol 0-10 μM), the “type of inhibition (mechanism)” value is listed as “non-competitive”. Besides, the reversibility of inhibition entry in assay [2] (plots of υ versus [α-glucosidase], piceatannol 0-10 μM) is “reversible”. For the same molecule, the “Kq (quenching rate constant)” value in assay [3] (298 K) worked out at 5.02e+13 M⁻¹ s⁻¹. Moreover, in assay [3] (304 K), the “Kq (quenching rate constant)” value was determined as 7.01e+13 M⁻¹ s⁻¹. Further, the “Kq (quenching rate constant)” value in assay [3] (310 K) is 1.604e+14 M⁻¹ s⁻¹. In assay [3] (T 298 K), the Kd is 2030 nM, the “K SV (Stern–Volmer quenching constant)” value is 5.02 ± 0.039 ×10^5 L mol^−1, the “n (number of binding sites per α-glucosidase molecule)” value is 1.17 ± 0.057 and the “ΔG°” value was -7.741 ± 2.3 kcal/mol. Also, in assay [3] (T 304 K), the Kd is 1380 nM, the “K SV (Stern–Volmer quenching constant)” value was 7.01 ± 0.032 ×10^5 L mol^−1, the “n (number of binding sites per α-glucosidase molecule)” value came to 1.16 ± 0.045 and the “ΔG°” value is -8.207 ± 2.3 kcal/mol. In addition, in assay [3] (T 310 K), the affinity, expressed as Kd, was 739 nM; the “K SV (Stern–Volmer quenching constant)” value is listed as 16.04 ± 0.049 ×10^5 L mol^−1; the “n (number of binding sites per α-glucosidase molecule)” value is listed as 1.32 ± 0.017; the “ΔG°” value was -8.676 ± 2.3 kcal/mol. Besides, in assay [3] (setting [4]), the “ΔH°” value was found to be 15.43 ± 2.31 kcal/mol and the “ΔS°” value worked out at 325.31 ± 31.80 J mol^−1 K^−1.
